From ChEMBL document CHEMBL5385967, “Nitrogen-containing andrographolide derivatives with multidrug resistance reversal effects in cancer cells” (RSC Med Chem, 2024)

What was measured:
[1] = biological target: T1, ATP-dependent translocase ABCB1 (Homo sapiens, UniProt P08183); assay: Modulation of human P-gp transfected in mouse L5178Y cells assessed as change in Rhodamine-123 efflux by measuring fluorescence activity ratio at 2 uM pretreated for 10 mins followed by Rhodamine-123 challenge for 20 mins by flow cytometry relative to parental mouse L5178Y cells; format: cell-based; details: 0.5 h, time 30 min
T1 sequence (P08183 whole entry): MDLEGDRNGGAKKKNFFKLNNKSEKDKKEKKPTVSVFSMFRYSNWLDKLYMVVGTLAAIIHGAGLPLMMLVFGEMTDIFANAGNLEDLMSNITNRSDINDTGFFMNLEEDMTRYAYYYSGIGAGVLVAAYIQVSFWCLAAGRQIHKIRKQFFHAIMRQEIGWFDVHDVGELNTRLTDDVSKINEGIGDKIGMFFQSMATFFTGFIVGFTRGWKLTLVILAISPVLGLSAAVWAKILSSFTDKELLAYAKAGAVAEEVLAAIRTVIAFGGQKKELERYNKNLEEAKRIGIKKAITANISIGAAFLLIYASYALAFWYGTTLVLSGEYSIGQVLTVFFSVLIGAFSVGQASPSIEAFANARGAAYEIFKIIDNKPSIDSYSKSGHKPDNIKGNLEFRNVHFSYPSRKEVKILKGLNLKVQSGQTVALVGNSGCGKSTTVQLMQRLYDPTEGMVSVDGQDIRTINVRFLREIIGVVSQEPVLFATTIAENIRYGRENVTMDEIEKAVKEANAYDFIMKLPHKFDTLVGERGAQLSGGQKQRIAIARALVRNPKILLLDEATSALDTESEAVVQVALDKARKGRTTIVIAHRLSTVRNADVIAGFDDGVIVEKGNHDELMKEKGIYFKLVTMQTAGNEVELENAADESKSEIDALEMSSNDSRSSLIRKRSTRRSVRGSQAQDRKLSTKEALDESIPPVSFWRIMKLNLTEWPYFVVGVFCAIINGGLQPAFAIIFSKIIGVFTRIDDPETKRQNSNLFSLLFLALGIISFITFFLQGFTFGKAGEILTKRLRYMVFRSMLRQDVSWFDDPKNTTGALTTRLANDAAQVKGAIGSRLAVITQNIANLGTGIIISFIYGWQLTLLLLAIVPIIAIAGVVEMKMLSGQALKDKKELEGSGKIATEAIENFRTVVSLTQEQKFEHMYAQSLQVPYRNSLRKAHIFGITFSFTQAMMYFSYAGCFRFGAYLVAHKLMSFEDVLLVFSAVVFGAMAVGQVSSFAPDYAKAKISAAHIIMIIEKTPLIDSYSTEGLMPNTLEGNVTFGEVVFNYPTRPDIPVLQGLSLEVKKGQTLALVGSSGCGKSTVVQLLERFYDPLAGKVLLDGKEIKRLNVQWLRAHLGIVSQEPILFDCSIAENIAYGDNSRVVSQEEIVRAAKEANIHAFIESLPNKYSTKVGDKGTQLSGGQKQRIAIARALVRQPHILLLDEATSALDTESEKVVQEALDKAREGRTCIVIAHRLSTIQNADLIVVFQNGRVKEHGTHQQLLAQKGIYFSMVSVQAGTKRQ
Procedure, shortened: (§1)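 PAR and MDR cells at 2 × 10^6 cells/mL in serum-free McCoy's 5A. Compound given 10 min at room temperature, then rhodamine-123 (5.2 μM final) for 20 min at 37 °C. Washed twice, resuspended in PBS, mean FL-1 read by flow cytometry. FAR = (MDR treated/untreated)/(PAR treated/untreated). Verapamil 20 μM positive control, DMSO 2% solvent control.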

L5178Y [2] = assay: Antiproliferative activity against mouse L5178Y cells assessed as reduction in cell viability incubated for 72 hrs by MTT assay; format: functional, cell-based
Procedure, shortened: (§2)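 Parental L5178Y or human ABCB1-transfected L5178Y MDR subline kept under 60 ng mL−1 colchicine selection; McCoy's 5A, 10% heat-inactivated horse serum, 37 °C. 6 × 10^3 cells/well exposed to 2-fold serial dilutions from 100 μM for 72 h. MTT 4 h, SDS overnight, OD 540/630 nm. Triplicate; IC50 from curve fitting, mean ± SD.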

[3] = Resistance ratio of IC50 for antiproliferative activity against multidrug resistant mouse L5178Y cells transfected with human ABCB1 to IC50 for antiproliferative activity against mouse L5178Y cells; format: functional
Procedure, shortened: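 RR = IC50(MDR)/IC50(PAR), IC50s from the 72 h MTT assay: 2-fold dilutions from 100 μM, 6 × 10^3 cells/well, triplicate. Collateral sensitivity taken as RR < 0.5; RR < 1 counted as selectivity toward resistant cells.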

[4] = biological target: T1, ATP-dependent translocase ABCB1; assay: Modulation of human P-gp transfected in mouse L5178Y cells assessed as change in Rhodamine-123 efflux by measuring fluorescence activity ratio at 20 uM pretreated for 10 mins followed by Rhodamine-123 challenge for 20 mins by flow cytometry relative to parental mouse L5178Y cells; format: cell-based; details: 0.5 h, time 30 min
L5178Y [5] = assay: Reversal of multidrug resistance in multidrug resistant mouse L5178Y cells transfected with human ABCB1 assessed as reduction in cell viability incubated for 72 hrs by MTT assay; format: functional, cell-based; procedure, shortened: as §2
L5178Y [6] = assay: Synergistic antiproliferative activity against multidrug resistant mouse L5178Y cells transfected with human ABCB1 assessed as combination index incubated for 72 hrs in presence of doxorubicin by MTT assay; format: functional
Procedure, shortened: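 Checkerboard in MDR cells, 6 × 10^3 cells/well. Doxorubicin in serial dilutions from 8.6 μM, crossed with modifier dilutions whose start level was set from its IC50. 72 h at 37 °C under CO2, growth read by MTT. Curves fitted by the median-effect equation; CI reported at 50% inhibition, mean ± SD.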

[7] = biological target: T1, ATP-dependent translocase ABCB1; assay: Modulation of human P-gp transfected in mouse L5178Y cells assessed as change in Rhodamine-123 efflux by measuring fluorescence activity ratio at 0.2 uM pretreated for 10 mins followed by Rhodamine-123 challenge for 20 mins by flow cytometry relative to parental mouse L5178Y cells; format: cell-based; details: 0.5 h, time 30 min; procedure, shortened: as §1

| Ratio [1] | Ratio [4] | Ratio [7] | SMILES | IC50 (L5178Y [2]) | Ratio [3] | IC50 (L5178Y [5]) | CI (L5178Y [6]) |
| --- | --- | --- | --- | --- | --- | --- | --- |
| 1.95 | 38.65 | – | C=C1CC[C@@H]2[C@](C)(COC(C)=O)[C@H](OC(C)=O)CC[C@@]2(C)[C@@H]1C/C=C1/C(=O)OC[C@H]1OC(C)=O | 13.3 µM | 1.45 | 19.2 µM | – |
| 3.36 | – | 1.56 | C=C1CC[C@@H]2[C@](C)(COC(C)=O)[C@H](OC(C)=O)CC[C@@]2(C)[C@@H]1C[C@H](NNC(=O)c1ccc(Cl)cc1)C1=CCOC1=O | 14.2 µM | 0.64 | 9.04 µM | <1 |
| 14.29 | 33.46 | – | C=C1CC[C@@H]2[C@](C)(COC(C)=O)[C@H](OC(C)=O)CC[C@@]2(C)[C@@H]1C[C@H](NNC(=S)Nc1cccc2ccccc12)C1=CCOC1=O | 52.9 µM | 0.97 | 51.3 µM | – |
| 7.9 | 55.07 | – | C=C1CC[C@@H]2[C@](C)(COC(C)=O)[C@H](OC(C)=O)CC[C@@]2(C)[C@@H]1C[C@H](NNC(=S)Nc1ccccc1)C1=CCOC1=O | 51.7 µM | – | > 100 µM | – |
| 4.28 | – | 2.32 | C=C1CC[C@@H]2[C@](C)(COC(C)=O)[C@H](OC(C)=O)CC[C@@]2(C)[C@@H]1C[C@H](NNC(=O)c1ccco1)C1=CCOC1=O | 11.1 µM | 1.38 | 15.3 µM | <1 |
| 0.48 | – | 0.48 | C=C1CC[C@@H]2[C@](C)(COC(C)=O)[C@H](OC(C)=O)CC[C@@]2(C)[C@@H]1C[C@H](NNC(=O)c1ccc(N)cc1)C1=CCOC1=O | 12.3 µM | 0.44 | 5.47 µM | <1 |
| 27.27 | 51.95 | – | C=C1CC[C@@H]2[C@](C)(COC(C)=O)[C@H](OC(C)=O)CC[C@@]2(C)[C@@H]1C[C@H](NNC(=S)Nc1ccc([N+](=O)[O-])cc1)C1=CCOC1=O | 16.1 µM | 3.4 | 54.8 µM | – |
| 18.86 | 60.26 | – | C=C1CC[C@@H]2[C@](C)(COC(C)=O)[C@H](OC(C)=O)CC[C@@]2(C)[C@@H]1C[C@H](NNC(=S)Nc1ccc(C)cc1)C1=CCOC1=O | 36.1 µM | 1.31 | 47.4 µM | – |
| 1.06 | 37.12 | – | C=C1CC[C@@H]2[C@](C)(COC(C)=O)[C@H](OC(C)=O)CC[C@@]2(C)[C@@H]1C[C@H](NNC(=S)Nc1ccccc1C)C1=CCOC1=O | 56.9 µM | 1.42 | 81 µM | – |
| 2.27 | – | 0.37 | C=C1CC[C@@H]2[C@](C)(COC(C)=O)[C@H](OC(C)=O)CC[C@@]2(C)[C@@H]1C[C@H](NNC(=O)c1ccc(C(F)(F)F)cc1)C1=CCOC1=O | 6.74 µM | 1.75 | 11.8 µM | <1 |
| 1.2 | 43.52 | – | C=C1CC[C@@H]2[C@](C)(COC(C)=O)[C@H](OC(C)=O)CC[C@@]2(C)[C@@H]1C[C@H](NNC(=S)NC(C)(C)C)C1=CCOC1=O | 60.1 µM | 0.9 | 54.2 µM | – |
| 5.19 | – | 1.63 | C=C1CC[C@@H]2[C@](C)(COC(C)=O)[C@H](OC(C)=O)CC[C@@]2(C)[C@@H]1C[C@@H](NNC(=O)c1ccc(C(F)(F)F)cc1)C1=CCOC1=O | 14.2 µM | 1.08 | 15.3 µM | <1 |
| 1.03 | 79.33 | – | C=C1CC[C@@H]2[C@](C)(COC(C)=O)[C@H](OC(C)=O)CC[C@@]2(C)[C@@H]1C[C@H](NNC(=S)Nc1ccccc1F)C1=CCOC1=O | 52.6 µM | 1.33 | 70 µM | – |
| 0.32 | – | 0.49 | C=C1CC[C@@H]2[C@](C)(COC(C)=O)[C@H](OC(C)=O)CC[C@@]2(C)[C@@H]1C[C@H](NNC(=O)c1cccnc1)C1=CCOC1=O | 12.5 µM | 0.94 | 11.8 µM | <1 |
| 1.21 | 64.99 | – | C=C1CC[C@@H]2[C@](C)(COC(C)=O)[C@H](OC(C)=O)CC[C@@]2(C)[C@@H]1C[C@H](NNC(=O)OCc1ccc(OC)cc1)C1=CCOC1=O | 17.7 µM | 1.32 | 23.4 µM | <1 |
| 1.71 | 57.14 | – | C=C1CC[C@@H]2[C@](C)(COC(C)=O)[C@H](OC(C)=O)CC[C@@]2(C)[C@@H]1C[C@H](NNC(=S)NCc1ccccc1)C1=CCOC1=O | 66.9 µM | 1.01 | 67.6 µM | – |
| 58.18 | 61.3 | – | C=C1CC[C@@H]2[C@](C)(COC(C)=O)[C@H](OC(C)=O)CC[C@@]2(C)[C@@H]1C[C@H](NNC(=S)N(C)C)C1=CCOC1=O | 29.1 µM | 1.4 | 40.9 µM | – |
| 61.3 | 79.48 | – | C=C1CC[C@@H]2[C@](C)(COC(C)=O)[C@H](OC(C)=O)CC[C@@]2(C)[C@@H]1C[C@H](NNC(=S)Nc1ccc(CC)cc1)C1=CCOC1=O | 38.9 µM | – | > 100 µM | – |
| 1.27 | 31.12 | – | C=C1CC[C@@H]2[C@](C)(COC(C)=O)[C@H](OC(C)=O)CC[C@@]2(C)[C@@H]1C[C@H](NNC(=S)NCc1ccco1)C1=CCOC1=O | 50.1 µM | 1.43 | 71.5 µM | – |
| 0.88 | 41.85 | – | C=C1CC[C@@H]2[C@](C)(COC(C)=O)[C@H](OC(C)=O)CC[C@@]2(C)[C@@H]1C[C@H](NNC(=S)NC)C1=CCOC1=O | 44.4 µM | 1.16 | 51.3 µM | – |
| 1.89 | – | 0.54 | C=C1CC[C@@H]2[C@](C)(COC(C)=O)[C@H](OC(C)=O)CC[C@@]2(C)[C@@H]1C[C@H](NNC(=O)c1cccs1)C1=CCOC1=O | 15.5 µM | 0.96 | 15 µM | <1 |
| 18.13 | 64.94 | – | C=C1CC[C@@H]2[C@](C)(COC(C)=O)[C@H](OC(C)=O)CC[C@@]2(C)[C@@H]1C[C@H](NNC(=S)NC1CCCCC1)C1=CCOC1=O | 75.7 µM | 0.89 | 67.4 µM | – |
| 1.37 | 50.23 | – | C=C1CC[C@@H]2[C@](C)(COC(C)=O)[C@H](OC(C)=O)CC[C@@]2(C)[C@@H]1C[C@H](NNC(=S)NCCN1CCOCC1)C1=CCOC1=O | 61.5 µM | 0.96 | 58.7 µM | – |
| 16.12 | – | 2.34 | C=C1CC[C@@H]2[C@](C)(COC(C)=O)[C@H](OC(C)=O)CC[C@@]2(C)[C@@H]1C[C@H](NNc1ccc(Br)cn1)C1=CCOC1=O | 20.6 µM | 0.58 | 12 µM | 0.21 |
| 0.96 | 0.82 | – | C=C1CC[C@@H]2[C@](C)(CO)[C@H](O)CC[C@@]2(C)[C@@H]1C/C=C1/C(=O)OC[C@H]1O [ANDROGRAPHOLIDE] | 14.5 µM | 1.03 | 15 µM | <1 |
| – | – | – | COc1cccc2c1C(=O)c1c(O)c3c(c(O)c1C2=O)C[C@@](O)(C(=O)CO)C[C@@H]3O[C@H]1C[C@H](N)[C@H](O)[C@H](C)O1 [DOXORUBICIN] | 0.07 µM | 95.43 | 6.82 µM | – |
